In brackets after ≈: the same amount, converted by molar mass. Activity calls are given as the source filed them. No cut-off for these calls is given here.
What was measured:
Candida parapsilosis [1] = test: Antifungal activity against Candida parapsilosis ATCC 22019 assessed as reduction in fungal cell growth incubated for 24 hrs by MTT based broth double dilution method; format: functional; details: Lodderomyces parapsilosis, ATCC 22019, 24 h
In short: (§1)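 Broth double-dilution in Casitone broth. Starter cultures were grown 24 or 48 h at 37 °C, 5% CO₂, diluted 1:100, and added to serial two-fold dilutions at 64 to 0.007 µg/mL. Final inoculum was 5 x 10^4 to 5 x 10^5 CFU/mL; DMSO was 0.0012–1.3%. Plates were incubated at 37 °C, 5% CO₂, then MTT was added for 2 h. MIC followed CLSI M27-A3. Triplicates, two independent experiments.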

Candida albicans [2] = test: Antifungal activity against Candida albicans ATCC 90028 assessed as reduction in fungal cell growth incubated for 24 hrs by MTT based broth double dilution method; format: functional; details: ATCC 90028, 24 h; in short: as §1
Candida dubliniensis = test: Antifungal activity against Candida dubliniensis T-99 assessed as reduction in fungal cell growth incubated for 24 hrs by MTT based broth double dilution method; format: functional; details: T-99, 24 h; in short: as §1
[3] = test system: Meyerozyma guilliermondii; test: Antifungal activity against Candida guilliermondii T-47 assessed as reduction in fungal cell growth incubated for 24 hrs by MTT based broth double dilution method; format: functional; details: T-47, 24 h; in short: as §1
Candida albicans [4] = test: Antifungal activity against Candida albicans SN152 assessed as reduction in fungal cell growth incubated for 24 hrs by MTT based broth double dilution method; format: functional; details: SN152, 24 h; in short: as §1
Candida parapsilosis [5] = test: Antifungal activity against Candida parapsilosis ATCC 90018 assessed as reduction in fungal cell growth incubated for 24 hrs by MTT based broth double dilution method; format: functional; details: Lodderomyces parapsilosis, ATCC 90018, 24 h; in short: as §1
Candida albicans [6] = test: Antifungal activity against Candida albicans P-87 assessed as reduction in fungal cell growth incubated for 24 hrs by MTT based broth double dilution method; format: functional; details: P-87, 24 h; in short: as §1
Nakaseomyces glabratus [7] = test: Antifungal activity against Candida glabrata 192 assessed as reduction in fungal cell growth incubated for 24 hrs by MTT based broth double dilution method; format: functional; details: Nakaseomyces glabratus, 192, 24 h; in short: as §1
Nakaseomyces glabratus [8] = test: Antifungal activity against Candida glabrata ATCC 2001 assessed as reduction in fungal cell growth incubated for 24 hrs by MTT based broth double dilution method; format: functional; details: ATCC 2001, 24 h; in short: as §1
Nakaseomyces glabratus [9] = test: Antifungal activity against Candida glabrata ATCC 66032 assessed as reduction in fungal cell growth incubated for 24 hrs by MTT based broth double dilution method; format: functional; details: ATCC 66032, 24 h; in short: as §1
Nakaseomyces glabratus [10] = test: Antifungal activity against Candida glabrata 192 assessed as reduction in fungal cell growth incubated for 48 hrs by MTT based broth double dilution method; format: functional; details: Nakaseomyces glabratus, 192, 48 h; in short: as §1
Candida albicans [11] = test: Antifungal activity against Candida albicans SN152 assessed as reduction in fungal cell growth incubated for 48 hrs by MTT based broth double dilution method; format: functional; details: SN152, 48 h; in short: as §1
Nakaseomyces glabratus [12] = test: Antifungal activity against Candida glabrata ATCC 66032 assessed as reduction in fungal cell growth incubated for 48 hrs by MTT based broth double dilution method; format: functional; details: ATCC 66032, 48 h; in short: as §1
Candida albicans [13] = test: Antifungal activity against Candida albicans ATCC 90028 assessed as reduction in fungal cell growth incubated for 48 hrs by MTT based broth double dilution method; format: functional; details: ATCC 90028, 48 h; in short: as §1
[14] = Cytotoxicity against human HEK293T cells assessed as reduction in cell viability at 5 to 50 uM incubated for 24 hrs by XTT assay relative to control; format: cell-based, HEK-293T; details: HEK293T cells, read-out: INH
In short: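 HEK-293T cells were grown in DMEM with 10% FBS, 1% NEAA, 1% pyruvate and pen-strep-nystatin at 37 °C and 5% CO2. 7000 cells/well were seeded on poly-D-lysine-coated wells. After 24 h the medium was renewed and compounds were added at 5–50 µM from 1 mM stocks in 10% DMSO/0.3% Tween/PBS. After 24 h, XTT was added for 2 h at 37 °C, with absorbance read at 475 nm (reference 660 nm).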

Candida albicans [15] = test: Antifungal activity against Candida albicans SN152 assessed as zone inhibition at 25 ug incubated for 24 hrs by disk diffusion method; format: functional, organism-based
In short: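 Strains were streaked on YPD agar and grown at 30 °C: 24 h for parental SN152, 48 h for the erg11ΔΔ erg3ΔΔ mutant. Colonies were suspended in PBS and adjusted to OD 0.02 (SN152) or 0.03 (mutant), then spread on Casitone plates. A 6-mm disk loaded with 25 µg compound was placed centrally. Plates were incubated at 30 °C and photographed after 24 h.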

[16] = Cytotoxicity against human HepG2 cells assessed as reduction in cell viability at 5 to 50 uM incubated for 24 hrs by XTT assay relative to control; format: cell-based; details: read-out: INH
In short: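 HepG2 cells were maintained in RPMI with 15% FBS, 1% NEAA, 1% pyruvate and pen-strep-nystatin at 37 °C and 5% CO2. 4000 cells/well were plated on poly-D-lysine coating and given fresh medium after 24 h. Compounds were dosed at 5–50 µM from 1 mM stocks in 10% DMSO/0.3% Tween/PBS and incubated 24 h. Viability was read by XTT (2 h, 37 °C) at 475 nm against 660 nm.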

Candida albicans [17] = test: Antifungal activity against ERG11/ERG3 knocked out Candida albicans SN152 assessed as zone of inhibition at 25 ug […] by disk diffusion method; format: functional, organism-based
HEK-293T = test: Cytotoxicity against human HEK293T cells assessed as reduction in cell viability at 5 to 50 uM incubated for 24 hrs by XTT assay; format: cell-based
In short: (§2)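 HEK-293T were grown in DMEM with 10% FBS; HepG2 in RPMI with 15% FBS; both at 37 °C, 5% CO₂. Cells (4000 HepG2 or 7000 HEK-293T per well) were seeded on poly-D-lysine wells. After 24 h the medium was renewed and compounds added at 5–50 µM from 1 mM stocks in 10% DMSO/0.3% Tween/PBS. After 24 h more, XTT was added for 2 h at 37 °C; absorbance was read at 475 nm against 660 nm reference.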

HepG2 = test: Cytotoxicity against human HepG2 cells assessed as reduction in cell viability at 5 to 50 uM incubated for 24 hrs by XTT assay; format: cell-based; details: hepg2, 24 h; in short: as §2

| Compound | MIC (Candida parapsilosis [1]) | MIC (Candida albicans [2]) | MIC (Candida dubliniensis) | MIC [3] | MIC (Candida albicans [4]) | MIC (Candida parapsilosis [5]) | MIC (Candida albicans [6]) | MIC (Nakaseomyces glabratus [7]) | MIC (Nakaseomyces glabratus [8]) | MIC (Nakaseomyces glabratus [9]) | MIC (Nakaseomyces glabratus [10]) | MIC (Candida albicans [11]) | MIC (Nakaseomyces glabratus [12]) | MIC (Candida albicans [13]) | cytotoxicity at 24 h, up to 50 µM [14] | inhibition zone (IZ) (Candida albicans [15]) | cytotoxicity at 24 h, up to 50 µM [16] | inhibition zone (IZ) (Candida albicans [17]) | Activity (HEK-293T) | Activity (HepG2) |
| --- | --- | --- | --- | --- | --- | --- | --- | --- | --- | --- | --- | --- | --- | --- | --- | --- | --- | --- | --- | --- |
| COc1ccc2cc(C(=O)NCC(O)(Cn3cncn3)c3ccc(F)cc3F)c(=O)oc2c1 (racemic) | 2 µg/mL (≈ 4.38 µM) | 0.25 µg/mL (≈ 0.548 µM) | 4 µg/mL (≈ 8.76 µM) | 1 µg/mL (≈ 2.19 µM) | 0.5 µg/mL (≈ 1.1 µM) | 0.25 µg/mL (≈ 0.548 µM) | 0.125 µg/mL (≈ 0.274 µM) | 4 µg/mL (≈ 8.76 µM) | 8 µg/mL (≈ 17.5 µM) | 32 µg/mL (≈ 70.1 µM) | – | – | – | – | – | – | – | – | – | – |
| O=C(NCC(O)(Cn1cncn1)c1ccc(F)cc1F)c1cc2ccccc2oc1=O (racemic) | 2 µg/mL (≈ 4.69 µM) | 0.25 µg/mL (≈ 0.586 µM) | 0.5 µg/mL (≈ 1.17 µM) | 1 µg/mL (≈ 2.35 µM) | 0.25 µg/mL (≈ 0.586 µM) | 0.25 µg/mL (≈ 0.586 µM) | 0.125 µg/mL (≈ 0.293 µM) | 1 µg/mL (≈ 2.35 µM) | 4 µg/mL (≈ 9.38 µM) | 1 µg/mL (≈ 2.35 µM) | – | – | – | – | – | – | – | – | – | – |
| CCC(C)n1ncn(-c2ccc(N3CCN(c4ccc(OCC5COC(Cn6cncn6)(c6ccc(Cl)cc6Cl)O5)cc4)CC3)cc2)c1=O (racemic) [ITRACONAZOLE] | 0.03 µg/mL (≈ 0.0425 µM) | 0.007 µg/mL (≈ 0.00992 µM) | 0.06 µg/mL (≈ 0.085 µM) | 0.03 µg/mL (≈ 0.0425 µM) | 0.007 µg/mL (≈ 0.00992 µM) | 0.007 µg/mL (≈ 0.00992 µM) | 0.007 µg/mL (≈ 0.00992 µM) | 0.125 µg/mL (≈ 0.177 µM) | 1 µg/mL (≈ 1.42 µM) | 1 µg/mL (≈ 1.42 µM) | 0.125 µg/mL (≈ 0.177 µM) | 0.007 µg/mL (≈ 0.00992 µM) | > 64 µg/mL | 0.007 µg/mL (≈ 0.00992 µM) | – | – | – | – | – | – |
| CC(=O)N1CCN(c2ccc(OCC3COC(Cn4ccnc4)(c4ccc(Cl)cc4Cl)O3)cc2)CC1 (racemic) [KETOCONAZOLE] | 0.007 µg/mL (≈ 0.0132 µM) | 0.007 µg/mL (≈ 0.0132 µM) | 0.007 µg/mL (≈ 0.0132 µM) | 0.007 µg/mL (≈ 0.0132 µM) | 0.007 µg/mL (≈ 0.0132 µM) | 0.007 µg/mL (≈ 0.0132 µM) | 0.007 µg/mL (≈ 0.0132 µM) | 0.06 µg/mL (≈ 0.113 µM) | 1 µg/mL (≈ 1.88 µM) | 1 µg/mL (≈ 1.88 µM) | 0.125 µg/mL (≈ 0.235 µM) | 0.007 µg/mL (≈ 0.0132 µM) | 4 µg/mL (≈ 7.53 µM) | 0.007 µg/mL (≈ 0.0132 µM) | < 40% | Active | < 40% | Active | Toxic | Toxic |
| Clc1ccccc1C(c1ccccc1)(c1ccccc1)n1ccnc1 [CLOTRIMAZOLE] | 0.007 µg/mL (≈ 0.0203 µM) | 0.007 µg/mL (≈ 0.0203 µM) | 0.007 µg/mL (≈ 0.0203 µM) | 0.007 µg/mL (≈ 0.0203 µM) | 0.007 µg/mL (≈ 0.0203 µM) | 0.007 µg/mL (≈ 0.0203 µM) | 0.007 µg/mL (≈ 0.0203 µM) | 0.06 µg/mL (≈ 0.174 µM) | 0.5 µg/mL (≈ 1.45 µM) | – | 0.25 µg/mL (≈ 0.725 µM) | 0.007 µg/mL (≈ 0.0203 µM) | – | 0.007 µg/mL (≈ 0.0203 µM) | – | – | – | – | – | – |
| Clc1ccc(COC(Cn2ccnc2)c2ccc(Cl)cc2Cl)c(Cl)c1 (stereo not given) [MICONAZOLE] | 0.003 µg/mL (≈ 0.00721 µM) | 0.007 µg/mL (≈ 0.0168 µM) | 0.06 µg/mL (≈ 0.144 µM) | 0.06 µg/mL (≈ 0.144 µM) | 0.007 µg/mL (≈ 0.0168 µM) | 0.06 µg/mL (≈ 0.144 µM) | 0.007 µg/mL (≈ 0.0168 µM) | 0.06 µg/mL (≈ 0.144 µM) | 1 µg/mL (≈ 2.4 µM) | 2 µg/mL (≈ 4.81 µM) | 0.125 µg/mL (≈ 0.3 µM) | 0.015 µg/mL (≈ 0.036 µM) | 4 µg/mL (≈ 9.61 µM) | 0.015 µg/mL (≈ 0.036 µM) | – | Active | – | Active | – | – |
| CC[C@@H]([C@H](C)O)n1ncn(-c2ccc(N3CCN(c4ccc(OC[C@@H]5CO[C@@](Cn6cncn6)(c6ccc(F)cc6F)C5)cc4)CC3)cc2)c1=O [POSACONAZOLE] | 0.03 µg/mL (≈ 0.0428 µM) | 0.007 µg/mL (≈ 0.00999 µM) | 0.03 µg/mL (≈ 0.0428 µM) | 0.03 µg/mL (≈ 0.0428 µM) | 0.007 µg/mL (≈ 0.00999 µM) | 0.015 µg/mL (≈ 0.0214 µM) | 0.007 µg/mL (≈ 0.00999 µM) | 0.125 µg/mL (≈ 0.178 µM) | 1 µg/mL (≈ 1.43 µM) | 1 µg/mL (≈ 1.43 µM) | 0.125 µg/mL (≈ 0.178 µM) | 0.007 µg/mL (≈ 0.00999 µM) | > 64 µg/mL | 0.007 µg/mL (≈ 0.00999 µM) | < 40% | – | < 40% | – | Toxic | Toxic |

Reference: ChEMBL document CHEMBL4351026, “Antifungal activity, mode of action variability, and subcellular distribution of coumarin-based antifungal azoles” (Eur J Med Chem, 2019)
